We go through 5 compounds from ChEMBL document CHEMBL1146170, “Facile synthesis of substituted thiophenes via Pd/C-mediated sonogashira coupling in water” (2006).

What all share (settings): Homo sapiens
One assay relates to HT-29. The assay is described as follows: Growth inhibition of HT29 cells at 100 uM; values are per cent of control.
For assay [1], the system named is LoVo. Nature of the assay: Growth inhibition of LoVo cells at 100 uM; values are per cent of control.
Another assay deals with NCI-H460. The assay is described as follows: Growth inhibition of NCI-H460 cells at 100 uM; values are per cent of control.
The subject of assay [2] is LoVo. Nature of the assay: Growth inhibition of LoVo cells. Type of assay: functional. In a few lines:
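LoVo human colon cancer cells were screened by the NCI standard anticancer protocol. Percentage cell growth was read after initial treatment at 100 µM. Follow-up testing used 10, 1.0, 0.1 and 0.01 µM. GI50 was the concentration giving 50% inhibition of cell growth.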

Regarding `C(#Cc1cccs1)COc1ccccc1`, the values for the growth, % of control at 100 µM in the assay on HT-29, in the assay with LoVo [1] and in the assay with NCI-H460 were 63%, 47% and 88%, respectively.
For `Cc1ccc(C#Cc2cccs2)cc1` the same measures were 83%, 83% and 68%.
For `CC(C)(O)C#Cc1cccs1` the same measures were 95%, 78% and 105%.
The GI50 is the concentration giving 50% growth inhibition. For the compound `O=[N+]([O-])c1ccc(OCC#Cc2cccs2)cc1`, in the assay with LoVo [2], halving of growth (GI50) required 47.5 µM. Further, the CC50 with LoVo [2] (read-out: LC50 (the source's name)) stood at 100 µM. Moreover, the growth, % of control at 100 µM with HT-29 turned out to be 44%; with LoVo [1], 26%; with NCI-H460 it was 48%.
For `CC(=O)Nc1ccsc1C#CC(C)(C)O`, the values for the growth, % of control at 100 µM in the assay on HT-29, in the assay with LoVo [1] and in the assay on NCI-H460 were 90%, 78% and 56%, respectively.
